Active and inactive are the calls of the source. No cut-off for these calls is given here.
Experiments:
[1] = system: Aspergillus fumigatus; assay: Antifungal activity against Aspergillus fumigatus Af293 assessed as decrease in 1, 3-beta-D-glucan cell wall content at 1 ug/ml after 48 hrs by aniline blue assay; type: functional, organism-based
Procedure, shortened: (§1)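 10⁶ conidia/ml were grown in RPMI 1640 with or without drug for 48 h at 37°C, 250 rpm. Hyphae were washed in 0.1 M NaOH and lyophilized. 5 mg was taken into 1 M NaOH, sonicated and heated at 52°C for 30 min. Aniline blue mix (pH 9.5) was added for 30 min at 52°C. Fluorescence was read at ex 405/em 460 nm against a curdlan standard curve. Results are % change in RFU/mg versus untreated wild type, from five independent experiments.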

[2] = system: Aspergillus fumigatus; assay: Antifungal activity against cnaA deficient Aspergillus fumigatus Af293 assessed as abnormal hyphal growth by CLSI method; type: functional; settings: read-out: MEC
Procedure, shortened: (§2)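 MEC by CLSI broth microdilution in RPMI 1640. Conidia were incubated with or without drug for 48 h at 37°C, in triplicate.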

[3] = system: Aspergillus fumigatus; assay: Antifungal activity against Aspergillus fumigatus H237 expressing dominant-active rasA gene assessed as FICI in combination with caspofungin
[4] = system: Aspergillus fumigatus; assay: Antifungal activity against Aspergillus fumigatus Af293 expressing crzA gene assessed as FICI in combination with caspofungin
[5] = system: Aspergillus fumigatus; assay: Antifungal activity against Aspergillus fumigatus Af293 expressing cnaA gene assessed as FICI in combination with caspofungin
[6] = system: Aspergillus fumigatus; assay: Antifungal activity against cnaA deficient Aspergillus fumigatus Af293 assessed as FICI in combination with caspofungin
[7] = system: Aspergillus fumigatus; assay: Antifungal activity against Aspergillus fumigatus H237 expressing rasA gene assessed as FICI in combination with caspofungin
[8] = system: Aspergillus fumigatus; assay: Antifungal activity against rasA deficient Aspergillus fumigatus H237 assessed as decrease in 1, 3-beta-D-glucan cell wall content at 1 ug/ml by aniline blue assay; type: functional, organism-based; procedure, shortened: as §1
[9] = system: Aspergillus fumigatus; assay: Antifungal activity against rasA deficient Aspergillus fumigatus H237 assessed as increase in chitin cell wall content at 16 ug/ml after 48 hrs; type: functional, organism-based
Procedure, shortened: (§3)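 Nikkomycin Z dose series from 0 to 16 μg/ml, added to cultures of 10⁶ conidia/ml in RPMI 1640 for 48 h at 37°C, 250 rpm. Chitin was assayed on 5 mg of lyophilized mycelium by KOH hydrolysis at 130°C, then MBTH colorimetry at A650 against a glucosamine standard. Output is glucosamine equivalents (μg/ml), from biological triplicate.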

[10] = system: Candida albicans; assay: Antifungal activity against Candida albicans SC5314 assessed as decrease in chitin cell wall content at 4 ug/ml after 48 hrs; type: functional, organism-based
[11] = system: Aspergillus fumigatus; assay: Antifungal activity against cnaA deficient Aspergillus fumigatus Af293 assessed as increase in chitin cell wall content at 1 to 16 ug/ml after 48 hrs; type: functional, organism-based; procedure, shortened: as §3
[12] = system: Aspergillus fumigatus; assay: Antifungal activity against crzA deficient Aspergillus fumigatus Af293 assessed as abnormal hyphal growth by CLSI method; type: functional; settings: read-out: MEC; procedure, shortened: as §2
[13] = system: Aspergillus fumigatus; assay: Antifungal activity against Aspergillus fumigatus H237 assessed as FICI in combination with caspofungin
[14] = system: Aspergillus fumigatus; assay: Antifungal activity against crzA deficient Aspergillus fumigatus Af293 assessed as increase in chitin cell wall content at 1 to 16 ug/ml after 48 hrs; type: functional, organism-based; procedure, shortened: as §3
[15] = system: Aspergillus fumigatus; assay: Antifungal activity against crzA deficient Aspergillus fumigatus Af293 assessed as increase in chitin cell wall content at 16 ug/ml after 48 hrs; type: functional, organism-based; procedure, shortened: as §3
[16] = system: Aspergillus fumigatus; assay: Antifungal activity against rasA deficient Aspergillus fumigatus H237 assessed as abnormal hyphal growth by CLSI method; type: functional; settings: read-out: MEC; procedure, shortened: as §2
[17] = system: Aspergillus fumigatus; assay: Antifungal activity against Aspergillus fumigatus Af293 assessed as abnormal hyphal growth by CLSI method; type: functional; settings: read-out: MEC; procedure, shortened: as §2
[18] = system: Aspergillus fumigatus; assay: Antifungal activity against Aspergillus fumigatus H237 assessed as decrease in 1, 3-beta-D-glucan cell wall content at 1 ug/ml after 48 hrs by aniline blue assay; type: functional, organism-based; procedure, shortened: as §1
[19] = system: Aspergillus fumigatus; assay: Antifungal activity against cnaA deficient Aspergillus fumigatus Af293 assessed as increase in chitin cell wall content at 16 ug/ml after 48 hrs; type: functional, organism-based; procedure, shortened: as §3
[20] = system: Aspergillus fumigatus; assay: Antifungal activity against Aspergillus fumigatus H237 expressing dominant-active rasA assessed as increase in chitin cell wall content at 1 to 16 ug/ml after 48 hrs; type: functional, organism-based; procedure, shortened: as §3
[21] = system: Aspergillus fumigatus; assay: Antifungal activity against cnaA deficient Aspergillus fumigatus Af293 assessed as decrease in 1, 3-beta-D-glucan cell wall content at 1 ug/ml by aniline blue assay; type: functional, organism-based; procedure, shortened: as §1
[22] = system: Aspergillus fumigatus; assay: Antifungal activity against Aspergillus fumigatus H237 expressing dominant-active rasA assessed as decrease in 1, 3-beta-D-glucan cell wall content at 1 ug/ml after 48 hrs by aniline blue assay; type: functional, organism-based; procedure, shortened: as §1
[23] = system: Aspergillus fumigatus; assay: Antifungal activity against rasA deficient Aspergillus fumigatus H237 assessed as increase in chitin cell wall content at 1 to 16 ug/ml after 48 hrs; type: functional, organism-based; procedure, shortened: as §3
[24] = system: Aspergillus fumigatus; assay: Antifungal activity against Aspergillus fumigatus Af293 expressing cnaA gene assessed as abnormal hyphal growth by CLSI method; type: functional; settings: read-out: MEC; procedure, shortened: as §2
[25] = system: Aspergillus fumigatus; assay: Antifungal activity against rasA deficient Aspergillus fumigatus H237 assessed as FICI in combination with caspofungin
[26] = system: Aspergillus fumigatus; assay: Antifungal activity against Aspergillus fumigatus Af293 assessed as FICI in combination with caspofungin
[27] = system: Aspergillus fumigatus; assay: Antifungal activity against crzA deficient Aspergillus fumigatus Af293 assessed as FICI in combination with caspofungin
[28] = system: Aspergillus fumigatus; assay: Antifungal activity against Aspergillus fumigatus Af293 expressing crzA gene assessed as abnormal hyphal growth by CLSI method; type: functional; settings: read-out: MEC; procedure, shortened: as §2
[29] = system: Aspergillus fumigatus; assay: Antifungal activity against Aspergillus fumigatus H237 assessed as abnormal hyphal growth by CLSI method; type: functional; settings: read-out: MEC; procedure, shortened: as §2
[30] = system: Aspergillus fumigatus; assay: Antifungal activity against crzA deficient Aspergillus fumigatus Af293 assessed as decrease in 1, 3-beta-D-glucan cell wall content at 1 ug/ml by aniline blue assay; type: functional, organism-based; procedure, shortened: as §1
[31] = system: Aspergillus fumigatus; assay: Antifungal activity against Aspergillus fumigatus H237 expressing dominant-active rasA gene assessed as abnormal hyphal growth by CLSI method; type: functional; settings: read-out: MEC; procedure, shortened: as §2
[32] = system: Aspergillus fumigatus; assay: Antifungal activity against Aspergillus fumigatus H237 expressing dominant-active rasA assessed as increase in chitin cell wall content at 16 ug/ml after 48 hrs; type: functional, organism-based; procedure, shortened: as §3
[33] = system: Aspergillus fumigatus; assay: Antifungal activity against Aspergillus fumigatus H237 expressing rasA gene assessed as abnormal hyphal growth by CLSI method; type: functional; settings: read-out: MEC; procedure, shortened: as §2
[34] = system: Aspergillus fumigatus; assay: Antifungal activity against cnaA deficient Aspergillus fumigatus Af293 assessed as increase in calcofluor white staining og conidia at 1 ug/ml after 16 hrss by fluorescence microscopy; type: functional, organism-based
Procedure, shortened: (§4)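 10³ conidia/ml were grown on coverslips in RPMI 1640 with or without 1 μg/ml drug for 16 h at 37°C. Coverslips were stained with calcofluor white for 5 min at room temperature, rinsed and mounted. Fluorescence microscopy used a UV exposure fixed at 25 ms, set on the untreated wild type.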

[35] = system: Aspergillus fumigatus; assay: Antifungal activity against Aspergillus fumigatus Af293 assessed as increase in calcofluor white staining og conidia at 1 ug/ml after 16 hrs by fluorescence microscopy; type: functional, organism-based; procedure, shortened: as §4
[36] = system: Aspergillus fumigatus; assay: Antifungal activity against crzA deficient Aspergillus fumigatus Af293 assessed as increase in calcofluor white staining og conidia at 1 ug/ml after 16 hrss by fluorescence microscopy; type: functional, organism-based; procedure, shortened: as §4
[37] = system: Aspergillus fumigatus; assay: Antifungal activity against Aspergillus fumigatus Af293 assessed as increase in chitin cell wall content at 1 ug/ml after 48 hrs; type: functional, organism-based
Procedure, shortened: (§5)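 Cultures were grown at 10⁶ conidia/ml in RPMI 1640 with 1 μg/ml drug (single agent or combination) for 48 h at 37°C, 250 rpm. 5 mg of lyophilized mycelium was digested in saturated KOH at 130°C for 1 h, then ethanol-precipitated. Glucosamine was measured by nitrous acid deamination and MBTH/FeCl₃ colour, A650, against a 10 μg/ml glucosamine standard. Output is glucosamine equivalents (μg/ml), from biological triplicate.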

[38] = system: Aspergillus fumigatus; assay: Antifungal activity against cnaA deficient Aspergillus fumigatus Af293 assessed as increase in chitin cell wall content at 1 ug/ml; type: functional, organism-based; procedure, shortened: as §5
[39] = system: Candida albicans; assay: Antifungal activity against Candida albicans SC5314 assessed as increase in chitin cell wall content at 0.125 ug/ml; type: functional
[40] = system: Aspergillus fumigatus; assay: Antifungal activity against rasA deficient Aspergillus fumigatus H237 assessed as increase in chitin cell wall content at 1 ug/ml; type: functional, organism-based; procedure, shortened: as §5
[41] = system: Aspergillus fumigatus; assay: Antifungal activity against crzA deficient Aspergillus fumigatus Af293 assessed as increase in chitin cell wall content at 1 ug/ml; type: functional, organism-based; procedure, shortened: as §5
[42] = system: Aspergillus fumigatus; assay: Antifungal activity against Aspergillus fumigatus H237 assessed as increase in chitin cell wall content at 1 ug/ml after 48 hrs; type: functional, organism-based; procedure, shortened: as §5
[43] = system: Aspergillus fumigatus; assay: Antifungal activity against cnaA deficient Aspergillus fumigatus Af293 assessed as inhibition of hyphal growth at germling stage at 1 ug/ml by CLSI method; type: functional, organism-based
Procedure, shortened: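 Conidia were grown as for CLSI susceptibility testing in RPMI 1640 with or without echinocandin (1 μg/ml) for 48 h at 37°C. Hyphal morphology was then examined by bright-field microscopy.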

[44] = system: Aspergillus fumigatus; assay: Antifungal activity against Aspergillus fumigatus H237 expressing dominant-active rasA assessed as increase in chitin cell wall content at 1 ug/ml; type: functional, organism-based; procedure, shortened: as §5

SMILES	Activity [1]	minimal effective concentration [2] [µg/mL]	Activity [8]	minimal effective concentration [12] [µg/mL]	minimal effective concentration [16] [µg/mL]	minimal effective concentration [17] [µg/mL]	Activity [18]	Activity [21]	Activity [22]	minimal effective concentration [24] [µg/mL]	minimal effective concentration [28] [µg/mL]	minimal effective concentration [29] [µg/mL]	Activity [30]	minimal effective concentration [31] [µg/mL]	minimal effective concentration [33] [µg/mL]	further results
C[C@@H]([C@H](N)C(=O)N[C@H](C(=O)O)[C@H]1O[C@@H](n2ccc(=O)[nH]c2=O)[C@H](O)[C@@H]1O)[C@H](O)c1ccc(O)cn1 [NIKKOMYCIN]	Active	0.125	inactive	0.5	0.5	2	Active	inactive	inactive	2	4	4	inactive	4	2	fractional inhibitory concentration index (FICI) [3]: 0.5; fractional inhibitory concentration index (FICI) [4]: 0.16; fractional inhibitory concentration index (FICI) [5]: 0.09; fractional inhibitory concentration index (FICI) [6]: 0.19; fractional inhibitory concentration index (FICI) [7]: 0.09; Activity [9]: inactive; Activity [10]: Active; Activity [11]: inactive; fractional inhibitory concentration index (FICI) [13]: 0.16; Activity [14]: inactive; Activity [15]: inactive; Activity [19]: inactive; Activity [20]: inactive; Activity [23]: inactive; fractional inhibitory concentration index (FICI) [25]: 0.03; fractional inhibitory concentration index (FICI) [26]: 0.09; fractional inhibitory concentration index (FICI) [27]: 0.13; Activity [32]: inactive
CC[C@H](C)C[C@H](C)CCCCCCCCC(=O)N[C@H]1C[C@@H](O)[C@@H](NCCN)NC(=O)[C@@H]2[C@@H](O)CCN2C(=O)[C@H]([C@H](O)CCN)NC(=O)[C@H]([C@H](O)[C@@H](O)c2ccc(O)cc2)NC(=O)[C@@H]2C[C@@H](O)CN2C(=O)[C@H]([C@@H](C)O)NC1=O [CASPOFUNGIN]	Active	0.25	Active	0.5	8	1	Active	Active	Active	1	1	1	Active	0.25	1	Activity [34]: inactive; Activity [35]: inactive; Activity [36]: Active; Activity [37]: Active; Activity [38]: inactive; fold change (FC) [39]: 2; Activity [40]: Active; Activity [41]: inactive; Activity [42]: Active; Activity [43]: Active; Activity [44]: Active

Source: ChEMBL document CHEMBL1649120, “Differential effects of inhibiting chitin and 1,3-{beta}-D-glucan synthesis in ras and calcineurin mutants of Aspergillus fumigatus” (2009)
